Laboratory results: ChEMBL document CHEMBL1154630, “Discovery of colon tumor cell growth inhibitory agents through a combinatorial approach” (Eur J Med Chem, 2010)

Assays:
[1] = target: T1, cGMP-inhibited 3',5'-cyclic phosphodiesterase 3A (Homo sapiens, UniProt Q14432); experiment: Inhibition of human recombinant PDE3A at 50 uM by fluorescence polarization assay using cAMP as substrate
[2] = target: T1, cGMP-inhibited 3',5'-cyclic phosphodiesterase 3A; experiment: Inhibition of human recombinant PDE3A at 50 uM by fluorescence polarization assay using cGMP as substrate
[3] = system: HT-29; experiment: Cytotoxicity against human HT-29 cells at 50 uM after 72 hrs by celltiter glo assay; type: functional; settings: HT-29, 72 h, read-out: GI
In short: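 HT-29 cells in RPMI 1640 plus 5% FBS, cultures >95% viable by Trypan blue. Seeded at 5000 cells/well and incubated 18–24 h, then exposed to a single 50 μM screening dose in triplicate. Live cells measured by CellTiter-Glo luminescent ATP assay at 72 h; percent growth inhibition reported.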

[4] = system: HT-29; experiment: Cytotoxicity against human HT-29 cells after 72 hrs by celltiter glo assay; type: functional, cell-based; settings: HT-29, 72 h
In short: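 HT-29 cells grown in RPMI 1640 with 5% FBS, used only at >95% viability (Trypan blue). 5000 cells/well, left 18–24 h before treatment. Viability read by CellTiter-Glo luminescence (ATP content) 72 h after treatment. IC50 from 8 concentrations, at least four replicates each, fitted to a four-parameter logistic equation.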

[5] = target: Baculoviral IAP repeat-containing protein 5 (Homo sapiens, UniProt O15392); experiment: Inhibition of survivin
Sequence of Baculoviral IAP repeat-containing protein 5 (O15392 whole entry): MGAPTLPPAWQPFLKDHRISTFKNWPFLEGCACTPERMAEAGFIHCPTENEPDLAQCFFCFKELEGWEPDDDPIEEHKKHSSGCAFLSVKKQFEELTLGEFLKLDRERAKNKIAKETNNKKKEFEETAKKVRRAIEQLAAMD

[6] = target: T1, cGMP-inhibited 3',5'-cyclic phosphodiesterase 3A; experiment: Inhibition of human recombinant PDE3A by fluorescence polarization assay using cGMP as substrate
[7] = target: T1, cGMP-inhibited 3',5'-cyclic phosphodiesterase 3A; experiment: Inhibition of human recombinant PDE3A by fluorescence polarization assay using cAMP as substrate

T1 sequence (Q14432 whole entry): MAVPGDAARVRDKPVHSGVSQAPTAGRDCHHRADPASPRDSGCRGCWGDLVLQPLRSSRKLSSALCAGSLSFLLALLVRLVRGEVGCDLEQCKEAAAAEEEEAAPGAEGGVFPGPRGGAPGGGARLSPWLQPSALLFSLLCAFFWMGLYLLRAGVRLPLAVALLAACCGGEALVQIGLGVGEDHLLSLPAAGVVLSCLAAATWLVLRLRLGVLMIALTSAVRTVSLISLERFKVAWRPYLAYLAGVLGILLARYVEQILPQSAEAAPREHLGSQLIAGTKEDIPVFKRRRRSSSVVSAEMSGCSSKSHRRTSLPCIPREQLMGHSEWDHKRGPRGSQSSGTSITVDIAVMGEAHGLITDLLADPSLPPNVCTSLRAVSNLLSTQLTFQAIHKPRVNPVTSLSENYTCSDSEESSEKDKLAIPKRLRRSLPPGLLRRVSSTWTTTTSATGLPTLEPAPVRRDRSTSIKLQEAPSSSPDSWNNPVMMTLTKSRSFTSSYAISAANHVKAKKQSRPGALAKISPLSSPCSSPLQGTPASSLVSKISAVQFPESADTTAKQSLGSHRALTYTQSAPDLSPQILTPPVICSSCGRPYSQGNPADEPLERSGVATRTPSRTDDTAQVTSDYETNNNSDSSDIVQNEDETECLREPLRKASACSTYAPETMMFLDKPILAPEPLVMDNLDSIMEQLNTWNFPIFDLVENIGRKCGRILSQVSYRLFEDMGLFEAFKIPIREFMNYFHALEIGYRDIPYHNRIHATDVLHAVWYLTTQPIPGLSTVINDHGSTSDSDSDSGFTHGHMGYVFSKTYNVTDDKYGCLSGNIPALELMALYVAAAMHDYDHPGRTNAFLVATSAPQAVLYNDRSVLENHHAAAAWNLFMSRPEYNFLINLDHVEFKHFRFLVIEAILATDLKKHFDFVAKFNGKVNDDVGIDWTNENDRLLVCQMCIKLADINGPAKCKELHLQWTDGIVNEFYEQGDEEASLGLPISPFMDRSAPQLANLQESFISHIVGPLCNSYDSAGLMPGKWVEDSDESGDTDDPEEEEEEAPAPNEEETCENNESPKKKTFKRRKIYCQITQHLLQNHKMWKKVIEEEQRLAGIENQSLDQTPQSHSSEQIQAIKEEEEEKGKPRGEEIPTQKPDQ

| Structure (SMILES) | inhibition [1] | inhibition [2] | inhibition of growth at 50 µM [3] | IC50 [4] | Kd [5] | IC50 [6] | IC50 [7] |
| --- | --- | --- | --- | --- | --- | --- | --- |
| N#Cc1c(-c2cccc(Cl)c2)cc(-c2ccccc2)[nH]c1=N | 15% | 20% |  |  |  |  |  |
| COc1ccc(OC)c(-c2cc(-c3ccc(Br)cc3)[nH]c(=O)c2C#N)c1 | 8% | 17% | 33% |  |  |  |  |
| CCOc1ccccc1-c1cc(-c2ccsc2)[nH]c(=O)c1C#N | 5% | 20% | 80% | 1.25 µM |  |  |  |
| N#Cc1c(-c2ccccc2)cc(-c2cc(Br)ccc2O)[nH]c1=O |  |  |  |  | 5.7 µM |  |  |
| N#Cc1c(-c2ccccc2Cl)cc(-c2ccc(Br)cc2)[nH]c1=O | 18% | 36% | 5% |  |  |  |  |
| CCOc1ccc(-c2cc(-c3ccsc3)[nH]c(=N)c2C#N)cc1 | 55% | 80% | -10% |  |  | 13.5 µM | 13.3 µM |
| N#Cc1c(-c2ccccc2O)cc(-c2ccc(Br)cc2)[nH]c1=O | 10% | 28% | 94% | 21 µM |  |  |  |
| N#Cc1c(-c2cccc(Cl)c2)cc(-c2ccccc2)[nH]c1=O | 10% | 24% | 80% | 2.1 µM |  |  |  |
| N#Cc1c(-c2ccccc2O)cc(-c2ccsc2)[nH]c1=O | 21% | 37% | 79% | 46 µM |  |  |  |
| CCOc1ccc(-c2cc(-c3ccsc3)[nH]c(=O)c2C#N)cc1 | 7% | 0% | -1% |  |  |  |  |
| N#Cc1c(-c2ccc(Cl)cc2)cc(-c2ccsc2)[nH]c1=O | 5% | 14% |  |  |  |  |  |
| N#Cc1c(-c2ccccc2O)cc(-c2ccccc2Br)[nH]c1=O | 34% | 50% | 22% |  |  |  |  |
| N#Cc1c(-c2ccc(Cl)cc2)cc(-c2ccsc2)[nH]c1=N | 28% | 45% | 65% |  |  |  |  |
| N#Cc1c(-c2cccc(Cl)c2)cc(-c2ccc(Br)cc2)[nH]c1=N | 10% | 13% | 7% |  |  |  |  |
| COc1ccc(-c2cc(-c3ccc(Br)cc3)[nH]c(=O)c2C#N)c(OC)c1 | 2% | -8% | 0% |  |  |  |  |
| N#Cc1c(-c2cccc(Cl)c2)cc(-c2ccc(Br)cc2)[nH]c1=O | 8% | 21% | 7% |  |  |  |  |

| Structure (SMILES) | inhibition [1] | inhibition [2] | inhibition of growth at 50 µM [3] | IC50 [4] | Kd [5] | IC50 [6] | IC50 [7] |
| --- | --- | --- | --- | --- | --- | --- | --- |
| COc1ccccc1-c1cc(-c2ccsc2)[nH]c(=N)c1C#N | 47% |  | 78% | 35 µM |  |  |  |
| N#Cc1c(-c2ccccc2O)cc(-c2cccc(Br)c2)[nH]c1=O | 20% | 45% | -5% |  |  |  |  |
| COc1ccc(-c2cc(-c3ccsc3)[nH]c(=N)c2C#N)cc1 | 10% | 30% | 75% | 2.7 µM |  |  |  |
| N#Cc1c(-c2ccccc2O)cc(-c2ccc(Br)cc2)[nH]c1=N | 22% | 27% | 23% |  |  |  |  |
| COc1ccc(-c2cc(-c3ccsc3)[nH]c(=O)c2C#N)cc1 | 8% | 0% | -20% |  |  |  |  |
| N#Cc1c(-c2ccccc2O)cc(-c2cccc(Br)c2)[nH]c1=N | 18% | 36% | 30% |  |  |  |  |
| COc1ccccc1-c1cc(-c2ccsc2)[nH]c(=O)c1C#N | 10% | 8% | 20% |  |  |  |  |
| COc1ccc(-c2cc(-c3ccc(Br)cc3)[nH]c(=N)c2C#N)c(OC)c1 | 25% | 70% | 2% |  |  |  |  |
| CCOc1ccccc1-c1cc(-c2ccsc2)[nH]c(=N)c1C#N | 37% | -10% | 92% | 6 µM |  |  |  |
| COc1ccc(OC)c(-c2cc(-c3ccc(Br)cc3)[nH]c(=N)c2C#N)c1 | 20% | 20% | 95% | 4 µM |  |  |  |
| N#Cc1c(-c2ccccc2O)cc(-c2ccccc2Br)[nH]c1=N | 20% | 40% | 28% |  |  |  |  |
| N#Cc1c(-c2ccsc2)cc(-c2ccccc2)[nH]c1=O | 7% | 9% | -10% |  |  |  |  |
| N#Cc1c(-c2ccsc2)cc(-c2ccccc2)[nH]c1=N | 4% | 0% | 25% |  |  |  |  |
| N#Cc1c(-c2ccccc2Cl)cc(-c2ccc(Br)cc2)[nH]c1=N | 36% | 47% | -16% |  |  |  |  |
| N#Cc1c(-c2ccccc2O)cc(-c2ccsc2)[nH]c1=N | 21% | 26% | 44% |  |  |  |  |
